Assay results published in ChEMBL document CHEMBL3593206, “SAR Studies of Exosite-Binding Substrate-Selective Inhibitors of A Disintegrin And Metalloprotease 17 (ADAM17) and Application as Selective in Vitro Probes” (J Med Chem, 2015).
Activity calls are given as the source filed them. The rule behind the calls is not given here.

Assays:
[1] = target: T1, Disintegrin and metalloproteinase domain-containing protein 10 (Homo sapiens) (UniProt O14672); conditions: A549, 10 uM
T1 sequence (whole entry): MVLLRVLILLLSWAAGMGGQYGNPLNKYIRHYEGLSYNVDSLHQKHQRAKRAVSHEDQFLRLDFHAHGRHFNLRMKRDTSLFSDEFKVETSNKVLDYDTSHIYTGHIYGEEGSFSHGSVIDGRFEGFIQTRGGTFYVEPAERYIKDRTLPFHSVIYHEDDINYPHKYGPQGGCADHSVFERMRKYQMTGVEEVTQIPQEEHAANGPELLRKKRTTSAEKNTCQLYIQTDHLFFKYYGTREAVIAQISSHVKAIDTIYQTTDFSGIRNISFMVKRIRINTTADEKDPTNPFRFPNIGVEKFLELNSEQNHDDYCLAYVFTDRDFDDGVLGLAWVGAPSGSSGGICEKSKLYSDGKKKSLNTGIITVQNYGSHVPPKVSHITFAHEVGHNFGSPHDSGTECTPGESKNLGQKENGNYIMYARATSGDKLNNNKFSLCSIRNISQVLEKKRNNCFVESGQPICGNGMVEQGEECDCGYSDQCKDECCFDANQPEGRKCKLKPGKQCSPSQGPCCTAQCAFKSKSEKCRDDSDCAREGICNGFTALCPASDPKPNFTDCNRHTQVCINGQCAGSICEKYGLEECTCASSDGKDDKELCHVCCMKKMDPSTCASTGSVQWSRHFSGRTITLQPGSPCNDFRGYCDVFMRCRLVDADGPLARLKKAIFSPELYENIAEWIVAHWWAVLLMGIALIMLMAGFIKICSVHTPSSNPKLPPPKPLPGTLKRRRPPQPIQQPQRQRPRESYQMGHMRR

[2] = target: T2, 72 kDa type IV collagenase (Homo sapiens, UniProt P08253); assay: Inhibition of MMP2 (unknown origin) using Mca-KLPGL-Dnp-AR as substrate preincubated for 30 mins followed by substrate addition measured after 1 hr by fluorescence assay
Method in brief: (§1)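 Inhibitor as 10-point 1:3 dilutions from 300 μM, 30 min at RT. Substrate added from a 30 μM 3× solution. Single fluorescence read (ex 324/em 393 nm) after 1 h at RT.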
Target sequence in this assay (P08253 whole entry): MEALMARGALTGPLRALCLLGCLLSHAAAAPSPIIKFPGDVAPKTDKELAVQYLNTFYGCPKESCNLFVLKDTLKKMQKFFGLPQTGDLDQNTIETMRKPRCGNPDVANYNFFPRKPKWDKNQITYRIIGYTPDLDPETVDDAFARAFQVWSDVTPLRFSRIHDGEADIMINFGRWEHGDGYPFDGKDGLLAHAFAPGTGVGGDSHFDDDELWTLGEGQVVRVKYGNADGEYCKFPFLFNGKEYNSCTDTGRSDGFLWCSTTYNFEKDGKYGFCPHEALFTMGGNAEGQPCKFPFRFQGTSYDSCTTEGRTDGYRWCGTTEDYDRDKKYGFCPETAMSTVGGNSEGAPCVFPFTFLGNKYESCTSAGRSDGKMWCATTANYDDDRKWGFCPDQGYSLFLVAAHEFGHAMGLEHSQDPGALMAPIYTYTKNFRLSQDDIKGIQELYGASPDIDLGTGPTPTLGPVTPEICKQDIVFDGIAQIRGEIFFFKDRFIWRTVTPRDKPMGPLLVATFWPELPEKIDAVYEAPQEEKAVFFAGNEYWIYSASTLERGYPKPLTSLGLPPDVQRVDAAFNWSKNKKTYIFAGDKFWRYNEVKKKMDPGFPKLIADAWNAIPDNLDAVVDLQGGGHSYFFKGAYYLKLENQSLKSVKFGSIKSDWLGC

[3] = Cytotoxicity against CHOK1 cells assessed as inhibition of cell viability up to 33 uM after 72 hrs by CellTiter-Glo assay; type: cell-based, Cricetulus griseus; conditions: chinese hamster, cho-k1, 72 h
[4] = target: T3, Disintegrin and metalloproteinase domain-containing protein 17 (Homo sapiens, UniProt P78536); assay: Inhibition of ADAM17 in human EAhy926 cells assessed as inhibition of neprilysin shedding at 15 uM relative to control; type: cell-based
T3 sequence (P78536 whole entry, the tested form may be a part): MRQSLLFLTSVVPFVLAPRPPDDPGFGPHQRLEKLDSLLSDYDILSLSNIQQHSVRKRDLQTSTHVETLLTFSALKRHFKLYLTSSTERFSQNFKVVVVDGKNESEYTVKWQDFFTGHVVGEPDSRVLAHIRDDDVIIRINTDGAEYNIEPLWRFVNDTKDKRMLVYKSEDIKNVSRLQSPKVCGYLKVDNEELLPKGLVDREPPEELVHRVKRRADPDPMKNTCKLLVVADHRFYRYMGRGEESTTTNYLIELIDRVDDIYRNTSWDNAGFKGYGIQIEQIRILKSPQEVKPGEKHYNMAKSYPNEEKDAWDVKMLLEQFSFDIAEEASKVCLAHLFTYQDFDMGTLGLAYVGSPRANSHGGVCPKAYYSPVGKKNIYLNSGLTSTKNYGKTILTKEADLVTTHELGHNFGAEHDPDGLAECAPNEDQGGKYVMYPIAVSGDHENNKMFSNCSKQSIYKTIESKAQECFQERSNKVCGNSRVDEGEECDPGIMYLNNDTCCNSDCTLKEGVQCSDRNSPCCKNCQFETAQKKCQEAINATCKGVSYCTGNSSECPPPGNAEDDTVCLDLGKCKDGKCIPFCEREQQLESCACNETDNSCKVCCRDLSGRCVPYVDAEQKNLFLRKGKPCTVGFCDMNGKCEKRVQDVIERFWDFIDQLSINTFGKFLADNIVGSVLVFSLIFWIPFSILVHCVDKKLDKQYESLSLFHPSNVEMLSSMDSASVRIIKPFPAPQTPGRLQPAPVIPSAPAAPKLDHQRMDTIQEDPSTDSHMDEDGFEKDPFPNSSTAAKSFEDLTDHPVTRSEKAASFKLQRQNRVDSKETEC

[5] = target: T3, Disintegrin and metalloproteinase domain-containing protein 17; assay: Inhibition of ADAM17 in human SW480 cells assessed as inhibition of PMA-stimulated wild type PTK7 shedding at 25 to 100 uM after 16 hrs by Western blot analysis; type: cell-based
Method in brief: (§2)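 PTK7 shedding tested at 25, 50 and 100 μM in PMA-stimulated cells. HT1080 fibrosarcoma cells carried the L622D PTK7 mutant uncleavable by MT1-MMP; SW480 colorectal cells expressed wild-type PTK7 endogenously. Soluble PTK7 was detected.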

Neutrophil collagenase [6] = target: T4, Neutrophil collagenase (Homo sapiens, UniProt P22894); assay: Inhibition of MMP8 (unknown origin) using Mca-KLPGL-Dnp-AR as substrate at 100 uM preincubated for 30 mins followed by substrate addition measured after 1 hr by fluorescence assay relative to control
Method in brief: as §1
Target sequence in this assay (P22894 101-467 limits assumed): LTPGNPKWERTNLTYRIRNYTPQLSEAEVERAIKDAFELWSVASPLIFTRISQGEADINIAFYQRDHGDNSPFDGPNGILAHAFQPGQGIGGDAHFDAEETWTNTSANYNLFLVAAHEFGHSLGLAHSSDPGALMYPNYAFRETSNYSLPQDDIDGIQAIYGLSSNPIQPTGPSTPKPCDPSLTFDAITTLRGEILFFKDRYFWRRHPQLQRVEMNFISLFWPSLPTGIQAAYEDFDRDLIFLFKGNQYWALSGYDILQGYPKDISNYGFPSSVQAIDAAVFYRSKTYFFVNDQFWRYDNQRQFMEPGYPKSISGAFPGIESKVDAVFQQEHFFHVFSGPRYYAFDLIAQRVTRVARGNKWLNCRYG

Neutrophil collagenase [7] = target: T4, Neutrophil collagenase; assay: Inhibition of MMP8 (unknown origin) using Mca-KLPGL-Dnp-AR as substrate preincubated for 30 mins followed by substrate addition measured after 1 hr by fluorescence assay
Method in brief: as §1
Target sequence in this assay (P22894 whole entry): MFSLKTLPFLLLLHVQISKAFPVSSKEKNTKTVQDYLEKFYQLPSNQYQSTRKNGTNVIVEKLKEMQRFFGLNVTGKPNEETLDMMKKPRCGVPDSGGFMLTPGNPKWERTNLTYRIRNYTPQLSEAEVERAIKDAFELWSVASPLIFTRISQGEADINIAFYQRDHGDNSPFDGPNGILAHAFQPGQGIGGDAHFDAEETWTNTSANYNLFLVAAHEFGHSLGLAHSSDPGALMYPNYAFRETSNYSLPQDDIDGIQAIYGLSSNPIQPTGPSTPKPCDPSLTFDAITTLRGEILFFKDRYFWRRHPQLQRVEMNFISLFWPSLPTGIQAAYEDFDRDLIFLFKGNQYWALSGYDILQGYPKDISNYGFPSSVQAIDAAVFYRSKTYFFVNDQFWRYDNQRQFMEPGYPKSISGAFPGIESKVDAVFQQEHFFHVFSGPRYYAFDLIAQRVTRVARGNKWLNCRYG

[8] = target: T5, Matrix metalloproteinase-9 (Homo sapiens, UniProt P14780); assay: Inhibition of MMP9 (unknown origin) using Mca-KLPGL-Dnp-AR as substrate at 100 uM preincubated for 30 mins followed by substrate addition measured after 1 hr by fluorescence assay relative to control
T5 sequence (P14780 whole entry): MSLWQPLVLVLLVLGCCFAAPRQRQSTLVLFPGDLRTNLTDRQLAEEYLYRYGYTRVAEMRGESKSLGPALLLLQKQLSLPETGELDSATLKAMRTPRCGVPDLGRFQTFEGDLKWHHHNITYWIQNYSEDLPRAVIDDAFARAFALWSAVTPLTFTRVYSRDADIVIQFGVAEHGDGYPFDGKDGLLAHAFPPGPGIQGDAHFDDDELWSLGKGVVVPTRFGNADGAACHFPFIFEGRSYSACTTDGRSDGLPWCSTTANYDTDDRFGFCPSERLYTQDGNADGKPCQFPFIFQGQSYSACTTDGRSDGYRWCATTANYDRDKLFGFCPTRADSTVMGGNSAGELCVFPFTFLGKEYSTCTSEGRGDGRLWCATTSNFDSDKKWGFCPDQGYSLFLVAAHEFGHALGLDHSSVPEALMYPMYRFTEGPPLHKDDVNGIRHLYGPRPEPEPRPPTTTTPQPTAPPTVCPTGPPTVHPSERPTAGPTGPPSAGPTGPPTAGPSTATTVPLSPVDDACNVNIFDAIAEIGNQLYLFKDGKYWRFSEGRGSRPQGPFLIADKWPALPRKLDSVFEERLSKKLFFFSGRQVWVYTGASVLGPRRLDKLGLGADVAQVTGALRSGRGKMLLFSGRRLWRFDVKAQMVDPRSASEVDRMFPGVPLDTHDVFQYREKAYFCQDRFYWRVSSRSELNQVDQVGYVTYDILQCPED
Method in brief: as §1

[9] = target: T1, Disintegrin and metalloproteinase domain-containing protein 10 (Homo sapiens); assay: Inhibition of ADAM10 (unknown origin) at 100 uM preincubated for 30 mins followed by substrate addition measured every 30 mins for 2 hrs by fluorescence assay relative to control
Method in brief: (§3)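 Enzyme at 30 nM (3× solution) in 10 mM Hepes, 0.001% Brij-35, pH 7.5. Inhibitor series of 10 points, 1:3, from 300 μM, preincubated 30 min at RT. Glycosylated substrate added from a 30 μM 3× solution. Fluorescence (ex 360/em 460 nm) read every 30 min for 2 h. Inhibition taken from hydrolysis rates against substrate-only and substrate-plus-enzyme wells.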

[10] = target: T3, Disintegrin and metalloproteinase domain-containing protein 17; assay: Inhibition of ADAM17 in human A549 cells assessed as effect on PMA-stimulated TGFalpha shedding up to 100 uM preincubated for 1 hr followed by PMA stimulation measured after 1 hr by ELISA; type: cell-based
Method in brief: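 TGFα shedding from PMA-treated A549 cells tested up to 100 μM. Marimastat at 10 μM served as control, with a non-PMA-treated control included; soluble TGFα measured in the supernatant.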

[11] = target: T3, Disintegrin and metalloproteinase domain-containing protein 17; assay: Inhibition of ADAM17 (unknown origin) preincubated for 30 mins followed by substrate addition measured every 30 mins for 2 hrs by fluorescence assay
Method in brief: as §3

[12] = target: T5, Matrix metalloproteinase-9; assay: Inhibition of MMP9 (unknown origin) using Mca-KLPGL-Dnp-AR as substrate preincubated for 30 mins followed by substrate addition measured after 1 hr by fluorescence assay
Method in brief: as §1

[13] = target: T3, Disintegrin and metalloproteinase domain-containing protein 17; assay: Inhibition of ADAM17 in human THP1 cells assessed as inhibition of LPS-stimulated TNFalpha cleavage after 1 hr by AlphaScreen assay; type: cell-based, THP-1
Method in brief: (§4)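 THP-1 cells grown in RPMI 1640 with 10% FBS and 0.05 mM 2-mercaptoethanol; 3000 cells per well. Compound given in 3% DMSO for 1 h, then LPS added (1 μg/mL final) and cells incubated overnight at 37 °C. TNFα detected by AlphaScreen using anti-TNFα acceptor beads and streptavidin donor beads, each step 1 h in the dark at RT.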

[14] = target: T3, Disintegrin and metalloproteinase domain-containing protein 17; assay: Inhibition of ADAM17 (unknown origin) at 100 uM preincubated for 30 mins followed by substrate addition measured every 30 mins for 2 hrs by fluorescence assay relative to control
Method in brief: as §3

[15] = target: T3, Disintegrin and metalloproteinase domain-containing protein 17; assay: Inhibition of ADAM17 in human THP1 cells assessed as inhibition of LPS-stimulated TNFalpha cleavage at 25 uM after 1 hr by AlphaScreen assay relative to control; type: cell-based; conditions: THP-1
Method in brief: as §4

[16] = target: T2, 72 kDa type IV collagenase; assay: Inhibition of MMP2 (unknown origin) using Mca-KLPGL-Dnp-AR as substrate at 100 uM preincubated for 30 mins followed by substrate addition measured after 1 hr by fluorescence assay relative to control
Method in brief: as §1
Target sequence in this assay (P08253 110-660 limits assumed): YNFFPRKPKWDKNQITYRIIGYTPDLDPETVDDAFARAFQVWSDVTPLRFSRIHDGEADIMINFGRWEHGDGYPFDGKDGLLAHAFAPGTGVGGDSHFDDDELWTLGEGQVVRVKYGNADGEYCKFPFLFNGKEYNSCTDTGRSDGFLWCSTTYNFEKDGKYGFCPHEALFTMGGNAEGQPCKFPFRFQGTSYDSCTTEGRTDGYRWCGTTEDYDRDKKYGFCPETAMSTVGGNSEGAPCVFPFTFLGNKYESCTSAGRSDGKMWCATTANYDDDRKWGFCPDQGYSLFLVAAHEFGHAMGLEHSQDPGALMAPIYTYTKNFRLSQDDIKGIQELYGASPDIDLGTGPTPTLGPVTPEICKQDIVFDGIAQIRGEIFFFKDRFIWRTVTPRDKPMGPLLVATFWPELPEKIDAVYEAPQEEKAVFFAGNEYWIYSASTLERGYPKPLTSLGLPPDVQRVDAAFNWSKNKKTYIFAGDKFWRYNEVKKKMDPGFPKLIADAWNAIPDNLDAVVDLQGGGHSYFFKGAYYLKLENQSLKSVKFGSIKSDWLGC

[17] = target: T6, Disintegrin and metalloproteinase domain-containing protein 10 (Homo sapiens, UniProt O14672); assay: Inhibition of ADAM10 (unknown origin) preincubated for 30 mins followed by substrate addition measured every 30 mins for 2 hrs by fluorescence assay
T6 sequence (O14672 whole entry): T1 sequence (whole entry)
Method in brief: as §3

[18] = target: T3, Disintegrin and metalloproteinase domain-containing protein 17; assay: Inhibition of ADAM17 in human HT1080 cells assessed as inhibition of PMA-stimulated PTK7 L622D mutant shedding at 25 to 100 uM after 16 hrs by Western blot analysis; type: cell-based; conditions: HT-1080
Method in brief: as §2

[19] = target: T3, Disintegrin and metalloproteinase domain-containing protein 17; assay: Inhibition of ADAM17 in human A549 cells assessed as inhibition of PMA-stimulated heregulin shedding at 40 uM incubated for 1 hr followed by PMA stimulation measured after 1 hr; type: cell-based
Method in brief: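 Heregulin shedding in A549 cells, with all compounds tested at 40 μM.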

[20] = target: Matrix metalloproteinase-14 (Homo sapiens, UniProt P50281); assay: Inhibition of MMP14 (unknown origin) using Mca-KLPGL-Dnp-AR as substrate preincubated for 30 mins followed by substrate addition measured after 1 hr by fluorescence assay
Method in brief: as §1

A549 = assay: Cytotoxicity against human A549 cells assessed as inhibition of cell viability up to 33 uM after 72 hrs by CellTiter-Glo assay; type: cell-based; conditions: a549, 72 h

Structure (SMILES): CNC(=O)[C@@H](NC(=O)[C@H](CC(C)C)[C@H](O)C(=O)NO)C(C)(C)C
- inhibition [1]: Active

Structure (SMILES): CCC[C@H]1CNC(=O)C(=O)N1C[C@@H]1CCCN1C[C@@H](CC1CCCCC1)N1C[C@H](Cc2ccccc2)N(CCc2ccccc2)C(=O)C1=O
- IC50 [2]: > 100 µM
- Activity [3]: Non-toxic
- inhibition [4]: 38%
- inhibition [5]: 0%
- inhibition (Neutrophil collagenase [6]): 0%
- IC50 (Neutrophil collagenase [7]): > 100 µM
- inhibition [8]: 0%
- inhibition [9]: 0%
- inhibition [10]: 0%
- IC50 [11]: 4.3 µM
- IC50 [12]: > 100 µM
- IC50 [13]: 28 µM
- inhibition [14]: 100%
- inhibition [15]: 60%
- inhibition [16]: 0%
- IC50 [17]: > 100 µM
- inhibition [18]: 0%
- inhibition [19]: 28%
- IC50 [20]: > 100 µM
- Activity (A549): Non-toxic
